Data from ChEMBL document CHEMBL4732237, “Discovery of 4-alkoxy-2-aryl-6,7-dimethoxyquinolines as a new class of topoisomerase I inhibitors endowed with potent in vitro anticancer activity” (2021).

Columns and labels:
[1] = test system: DU-145; assay: Growth inhibition of human DU-145 cells incubated for 48 hrs by sulforhodamine B assay; assay type: functional
How it was run: (§1)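 NCI five-dose screen covering 0.01–100 µM, prepared as 10-fold or ½-log dilutions from DMSO stock. Cells in RPMI 1640 with 5% FBS were exposed for 48 h at 37 °C after 24 h preincubation. Adherent cells were fixed with TCA (final 10%) and suspension cells were settled before fixing. Stain was SRB, read at 515 nm. GI50 = 50% reduction in net protein increase versus control, with Tz taken at drug addition.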

[2] = test system: SF-268; assay: Growth inhibition of human SF-268 cells incubated for 48 hrs by sulforhodamine B assay; assay type: functional
How it was run: (§2)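 NCI five-dose screen (0.01–100 µM; five concentrations plus control). Cells grown in RPMI 1640/5% FBS/2 mM L-glutamine and preincubated 24 h, with time-zero plates TCA-fixed. Drug exposure 48 h at 37 °C, followed by SRB protein staining and reading at 515 nm. GI50 is the concentration at [(Ti-Tz)/(C-Tz)]×100 = 50.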

[3] = test system: RXF 393; assay: Growth inhibition of human RXF 393 cells incubated for 48 hrs by sulforhodamine B assay; assay type: functional; how it was run: as §2
[4] = test system: A498; assay: Growth inhibition of human A498 cells incubated for 48 hrs by sulforhodamine B assay; assay type: functional
How it was run: (§3)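 NCI five-dose assay, with drug stocks in DMSO diluted in medium to five concentrations (10-fold or ½-log series). Cells in RPMI 1640/5% FBS were pre-incubated 24 h, and time-zero plates were TCA-fixed at drug addition. After 48 h at 37 °C, cells were TCA-fixed, SRB-stained and read at 515 nm. GI50 is from [(Ti-Tz)/(C-Tz)]×100 = 50, TGI from Ti = Tz, and LC50 from [(Ti-Tz)/Tz]×100 = -50.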

[5] = target: T1, DNA topoisomerase 1 (Homo sapiens) (UniProt P11387); assay: Inhibition of recombinant human TOPO1 assessed as TOP1-DNA cleavage complexes at 1 uM using 3'-[32-P]-117 labeled bp DNA as substrate incubated for 30 mins by SDS-PAGE analysis relative to control
T1 sequence (whole entry): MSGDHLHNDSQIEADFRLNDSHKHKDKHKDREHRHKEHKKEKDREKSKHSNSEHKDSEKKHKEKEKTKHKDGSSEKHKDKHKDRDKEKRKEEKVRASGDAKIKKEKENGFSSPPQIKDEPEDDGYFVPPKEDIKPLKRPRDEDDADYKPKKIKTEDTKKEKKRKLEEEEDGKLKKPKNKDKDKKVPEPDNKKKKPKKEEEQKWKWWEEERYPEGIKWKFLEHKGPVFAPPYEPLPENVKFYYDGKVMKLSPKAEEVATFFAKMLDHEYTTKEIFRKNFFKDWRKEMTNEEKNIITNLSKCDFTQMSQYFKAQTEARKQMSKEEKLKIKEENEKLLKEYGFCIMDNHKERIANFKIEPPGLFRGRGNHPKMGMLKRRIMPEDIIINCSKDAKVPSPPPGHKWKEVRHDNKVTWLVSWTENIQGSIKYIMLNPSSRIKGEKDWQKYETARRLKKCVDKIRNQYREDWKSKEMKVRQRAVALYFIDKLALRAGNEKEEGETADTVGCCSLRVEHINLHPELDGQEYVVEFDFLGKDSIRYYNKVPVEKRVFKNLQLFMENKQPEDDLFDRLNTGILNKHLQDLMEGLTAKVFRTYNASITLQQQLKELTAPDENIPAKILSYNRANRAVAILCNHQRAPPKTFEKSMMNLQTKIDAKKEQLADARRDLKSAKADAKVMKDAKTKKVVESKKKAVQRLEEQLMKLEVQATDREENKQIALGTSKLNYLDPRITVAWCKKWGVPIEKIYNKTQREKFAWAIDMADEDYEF

[6] = test system: MOLT-4; assay: Growth inhibition of human MOLT-4 cells incubated for 48 hrs by sulforhodamine B assay; assay type: functional; how it was run: as §2
[7] = test system: HCC 2998; assay: Growth inhibition of human HCC 2998 cells incubated for 48 hrs by sulforhodamine B assay; assay type: functional; how it was run: as §1
[8] = test system: Hs-578T; assay: Growth inhibition of human HS-578T cells incubated for 48 hrs by sulforhodamine B assay; assay type: functional; how it was run: as §1
[9] = test system: K562; assay: Growth inhibition of human K562 cells incubated for 48 hrs by sulforhodamine B assay; assay type: functional; how it was run: as §1
[10] = test system: CAKI-1; assay: Growth inhibition of human CAKI-1 cells incubated for 48 hrs by sulforhodamine B assay; assay type: functional; how it was run: as §1
[11] = test system: NCI-H522; assay: Growth inhibition of human NCI-H522 cells incubated for 48 hrs by sulforhodamine B assay; assay type: functional; how it was run: as §2
[12] = test system: NCI-H226; assay: Growth inhibition of human NCI-H226 cells incubated for 48 hrs by sulforhodamine B assay; assay type: functional; how it was run: as §2
[13] = test system: ACHN; assay: Growth inhibition of human ACHN cells incubated for 48 hrs by sulforhodamine B assay; assay type: functional; how it was run: as §1
[14] = test system: M14; assay: Growth inhibition of human M14 cells incubated for 48 hrs by sulforhodamine B assay; assay type: functional; how it was run: as §1
[15] = test system: TK-10; assay: Growth inhibition of human TK-10 cells incubated for 48 hrs by sulforhodamine B assay; assay type: functional; how it was run: as §3
[16] = test system: HOP-92; assay: Growth inhibition of human HOP-92 cells incubated for 48 hrs by sulforhodamine B assay; assay type: functional; how it was run: as §1
[17] = test system: MDA-MB-435; assay: Growth inhibition of human MDA-MB-435 cells incubated for 48 hrs by sulforhodamine B assay; assay type: functional; how it was run: as §1
[18] = test system: OVCAR-3; assay: Growth inhibition of human OVCAR-3 cells incubated for 48 hrs by sulforhodamine B assay; assay type: functional; how it was run: as §2
[19] = test system: UACC-257; assay: Growth inhibition of human UACC-257 cells incubated for 48 hrs by sulforhodamine B assay; assay type: functional; how it was run: as §3
[20] = test system: SNB-19; assay: Growth inhibition of human SNB-19 cells incubated for 48 hrs by sulforhodamine B assay; assay type: functional; how it was run: as §2
[21] = test system: SW-620; assay: Growth inhibition of human SW-620 cells incubated for 48 hrs by sulforhodamine B assay; assay type: functional; how it was run: as §3
[22] = test system: SK-MEL-2; assay: Growth inhibition of human SK-MEL-2 cells incubated for 48 hrs by sulforhodamine B assay; assay type: functional; how it was run: as §2
[23] = test system: BT-549; assay: Growth inhibition of human BT-549 cells incubated for 48 hrs by sulforhodamine B assay; assay type: functional; how it was run: as §1
[24] = test system: SF-295; assay: Growth inhibition of human SF-295 cells incubated for 48 hrs by sulforhodamine B assay; assay type: functional; how it was run: as §2
[25] = test system: KM12; assay: Growth inhibition of human KM12 cells incubated for 48 hrs by sulforhodamine B assay; assay type: functional; how it was run: as §1
[26] = test system: PC-3; assay: Growth inhibition of human PC-3 cells incubated for 48 hrs by sulforhodamine B assay; assay type: functional; how it was run: as §2
[27] = test system: OVCAR-5; assay: Growth inhibition of human OVCAR-5 cells incubated for 48 hrs by sulforhodamine B assay; assay type: functional; how it was run: as §2
[28] = test system: UO-31; assay: Growth inhibition of human UO-31 cells incubated for 48 hrs by sulforhodamine B assay; assay type: functional; how it was run: as §3
[29] = test system: CCRF-CEM; assay: Growth inhibition of human CCRF-CEM cells incubated for 48 hrs by sulforhodamine B assay; assay type: functional; how it was run: as §1
[30] = test system: SF-539; assay: Growth inhibition of human SF-539 cells incubated for 48 hrs by sulforhodamine B assay; assay type: functional; how it was run: as §2

## COc1cc2nc(-c3ccc(C(F)(F)F)cc3)cc(OCCCN3CCOCC3)c2cc1OC
[1]
  GI50: 10.1 µM
[2]
  GI50: 5.7 µM
[3]
  GI50: 0.706 µM
[4]
  GI50: 1.51 µM
[5]
  inhibition: 50%
[6]
  GI50: 2.51 µM
[7]
  GI50: 1.41 µM
[8]
  GI50: 2.25 µM
[9]
  GI50: 1.18 µM
[10]
  GI50: 0.167 µM
[11]
  GI50: 2.52 µM
[12]
  GI50: 0.406 µM
[13]
  GI50: 2.01 µM
[14]
  GI50: 0.355 µM
[15]
  GI50: 13.9 µM
[16]
  GI50: 1 µM
[17]
  GI50: 1.2 µM
[18]
  GI50: 3.73 µM
[19]
  GI50: 1.67 µM
[20]
  GI50: 2.91 µM
[21]
  GI50: 3.51 µM
[22]
  GI50: 3.32 µM
[23]
  GI50: 5 µM
[24]
  GI50: 0.349 µM
[25]
  GI50: 3.42 µM
[26]
  GI50: 2.19 µM
[27]
  GI50: 1.92 µM
[28]
  GI50: 1.77 µM
[29]
  GI50: 2.79 µM

## COc1cc2nc(-c3ccc(Cl)cc3)cc(OCCCN3CCC(O)CC3)c2cc1OC
[1]
  GI50: 2.78 µM
[2]
  GI50: 3.36 µM
[3]
  GI50: 1.22 µM
[4]
  GI50: 1.52 µM
[5]
  inhibition: 20%
[6]
  GI50: 1.8 µM
[7]
  GI50: 1.95 µM
[8]
  GI50: 1.91 µM
[9]
  GI50: 1.63 µM
[10]
  GI50: 0.416 µM
[11]
  GI50: 2.19 µM
[12]
  GI50: 1.39 µM
[13]
  GI50: 2.43 µM
[14]
  GI50: 0.591 µM
[15]
  GI50: 2.14 µM
[16]
  GI50: 1.25 µM
[17]
  GI50: 2.05 µM
[18]
  GI50: 3.24 µM
[19]
  GI50: 2.06 µM
[20]
  GI50: 3.19 µM
[21]
  GI50: 3.05 µM
[22]
  GI50: 2.07 µM
[23]
  GI50: 2.79 µM
[24]
  GI50: 1.66 µM
[25]
  GI50: 3.13 µM
[26]
  GI50: 2.02 µM
[30]
  GI50: 2.28 µM
[27]
  GI50: 1.16 µM
[28]
  GI50: 1.72 µM
[29]
  GI50: 2.65 µM

## COc1cc2nc(-c3ccc(C(F)(F)F)cc3)cc(OCCCN3CCC(O)CC3)c2cc1OC
[1]
  GI50: 4.96 µM
[2]
  GI50: 5.76 µM
[3]
  GI50: 1.34 µM
[4]
  GI50: 2.37 µM
[5]
  inhibition: 0%
[6]
  GI50: 3.27 µM
[7]
  GI50: 4.07 µM
[8]
  GI50: 3.75 µM
[9]
  GI50: 1.79 µM
[10]
  GI50: 0.376 µM
[11]
  GI50: 4.15 µM
[12]
  GI50: 1.59 µM
[13]
  GI50: 3.18 µM
[14]
  GI50: 0.535 µM
[15]
  GI50: 11.5 µM
[16]
  GI50: 1.68 µM
[17]
  GI50: 2.76 µM
[18]
  GI50: 6.1 µM
[19]
  GI50: 2.28 µM
[20]
  GI50: 10.5 µM
[21]
  GI50: 3.53 µM
[22]
  GI50: 3.85 µM
[23]
  GI50: 6.59 µM
[24]
  GI50: 1.61 µM
[25]
  GI50: 6.87 µM
[26]
  GI50: 3.66 µM
[30]
  GI50: 5.75 µM
[27]
  GI50: 3.14 µM
[28]
  GI50: 2.71 µM
[29]
  GI50: 3.26 µM
